ChEMBL document CHEMBL1157410, “7-aryl 1,5-dihydro-benzo[e][1,4]oxazepin-2-ones and analogs as non-steroidal progesterone receptor antagonists” (Bioorg Med Chem, 2008)

Each molecule was assayed against T1, Progesterone receptor (Homo sapiens, UniProt P06401) (assay: Inhibition of progesterone receptor mediated progesterone-induced alkaline phosphatase activity in human T47D cells). Conditions: not given.
T1 sequence (P06401 whole entry): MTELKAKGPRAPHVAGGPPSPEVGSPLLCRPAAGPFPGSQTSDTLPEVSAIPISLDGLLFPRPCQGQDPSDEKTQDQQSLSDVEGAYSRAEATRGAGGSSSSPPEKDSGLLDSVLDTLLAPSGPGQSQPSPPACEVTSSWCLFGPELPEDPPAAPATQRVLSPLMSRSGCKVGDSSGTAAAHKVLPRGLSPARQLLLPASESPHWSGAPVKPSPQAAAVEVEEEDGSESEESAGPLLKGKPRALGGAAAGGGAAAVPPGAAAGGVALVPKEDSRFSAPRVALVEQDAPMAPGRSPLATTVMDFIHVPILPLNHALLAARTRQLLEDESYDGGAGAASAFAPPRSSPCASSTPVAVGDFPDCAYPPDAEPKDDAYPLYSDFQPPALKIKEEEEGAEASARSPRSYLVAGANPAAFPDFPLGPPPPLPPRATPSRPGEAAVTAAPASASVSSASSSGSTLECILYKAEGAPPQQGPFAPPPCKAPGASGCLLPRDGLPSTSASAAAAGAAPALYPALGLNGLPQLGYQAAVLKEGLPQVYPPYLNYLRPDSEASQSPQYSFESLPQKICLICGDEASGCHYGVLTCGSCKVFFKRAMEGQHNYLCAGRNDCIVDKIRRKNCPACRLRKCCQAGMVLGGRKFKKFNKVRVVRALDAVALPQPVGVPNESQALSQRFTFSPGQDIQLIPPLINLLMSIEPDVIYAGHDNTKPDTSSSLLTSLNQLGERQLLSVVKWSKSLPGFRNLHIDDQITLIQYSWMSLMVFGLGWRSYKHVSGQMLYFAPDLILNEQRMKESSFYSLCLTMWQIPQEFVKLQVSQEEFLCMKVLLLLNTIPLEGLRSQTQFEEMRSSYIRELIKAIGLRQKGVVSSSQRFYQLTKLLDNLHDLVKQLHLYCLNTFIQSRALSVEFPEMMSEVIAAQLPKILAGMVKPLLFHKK
Format: cell-based

| Structure (SMILES) | IC50 [µM] |
| --- | --- |
| O=C1COC(c2ccc(Cl)s2)(c2ccc(Cl)s2)c2cc(-c3ccc(F)c(Cl)c3)ccc2N1 | 1 |
| CC(C)C1(c2cccs2)OCC(=S)Nc2ccc(-c3cc(F)cc(C#N)c3)cc21 (stereo not given) | 0.0782 |
| CC1(C)OCC(=O)Nc2ccc(-c3ccc(F)cc3)cc21 | 0.1 |
| CCCC1(c2cccs2)OCC(=O)Nc2ccc(-c3ccc(F)c(Cl)c3)cc21 (stereo not given) | 0.349 |
| CCC1(c2ccsc2)OCC(=O)Nc2ccc(-c3cc(F)cc(C#N)c3)cc21 (stereo not given) | 0.0592 |
| CC1(c2cccs2)OCC(=O)Nc2ccc(-c3ccc(F)c(Cl)c3)cc21 (stereo not given) | 0.0655 |
| CCC1(c2cccs2)OCC(=O)Nc2ccc(-c3cc(F)cc(C#N)c3)cc21 (stereo not given) | 0.1 |
| CCC1(c2ccsc2)OCC(=O)Nc2ccc(-c3ccc(F)c(Cl)c3)cc21 (stereo not given) | 0.117 |
| O=C1COC(c2ccccc2)(c2ccccc2)c2cc(-c3ccc(F)c(Cl)c3)ccc2N1 | 0.088 |
| CN1CC(=O)Nc2ccc(-c3ccc(F)c(Cl)c3)cc2C1(C)C | 0.105 |
| CCC1(c2ccco2)OCC(=O)Nc2ccc(-c3ccc(F)c(Cl)c3)cc21 (stereo not given) | 0.0625 |
| O=C1COC(c2cccs2)(c2cccs2)c2cc(-c3ccc(F)c(Cl)c3)ccc2N1 | 0.0652 |
| CC(C)C1(c2cccs2)OCC(=O)Nc2ccc(-c3ccc(F)c(Cl)c3)cc21 (stereo not given) | 0.366 |
| CC1=NCC(=O)Nc2ccc(-c3ccc(F)c(Cl)c3)cc21 | 0.677 |
| N#Cc1cc(F)cc(-c2ccc3c(c2)C(c2ccc(Cl)s2)(c2ccc(Cl)s2)OCC(=O)N3)c1 | 1 |
| CC(C)C1(c2cccs2)OCC(=O)Nc2ccc(-c3cc(F)cc(C#N)c3)cc21 (stereo not given) | 0.138 |
| CCC1(c2cccs2)OCC(=O)Nc2ccc(-c3csc(C#N)c3)cc21 (stereo not given) | 0.108 |
| O=C1COC(c2ccco2)(C(F)(F)C(F)(F)F)c2cc(-c3ccc(F)c(Cl)c3)ccc2N1 (stereo not given) | 0.0824 |
| CCC1(c2cccs2)OCC(=O)Nc2ccc(-c3ccc(F)c(Cl)c3)cc21 (stereo not given) | 0.208 |
| CC1(C)OCC(=O)Nc2ccc(-c3ccccc3F)cc21 | 0.0621 |

Other lines, results leading:

| IC50 [µM] | Structure (SMILES) |
| --- | --- |
| 0.0157 | CC1(C)OCC(=O)Nc2ccc(-c3cccc(F)c3F)cc21 |
| 0.0291 | CC1(C)OCC(=O)Nc2ccc(-c3cc(Cl)cc(Cl)c3)cc21 |
| 0.015 | CC1(C)OCC(=O)Nc2ccc(-c3cc(F)cc(Cl)c3)cc21 |
| 0.0341 | N#Cc1cc(F)cc(-c2ccc3c(c2)C(c2ccco2)(C(F)(F)C(F)(F)F)OCC(=O)N3)c1 (stereo not given) |
| 0.0149 | CC1(C)OCC(=O)Nc2ccc(-c3cccc(F)c3)cc21 |
| 0.0299 | CCC1(c2ccco2)OCC(=O)Nc2ccc(-c3coc(C#N)c3)cc21 (stereo not given) |
| 0.0266 | N#Cc1cc(F)cc(-c2ccc3c(c2)C(c2cccs2)(c2cccs2)OCC(=O)N3)c1 |
| 0.0225 | O=C1COC(c2ccco2)(c2ccco2)c2cc(-c3ccc(F)c(Cl)c3)ccc2N1 |
| 0.0293 | CC1(C)OCC(=O)Nc2ccc(-c3ccc(F)c(F)c3)cc21 |
| 0.0301 | CC1(C)OCC(=O)Nc2ccc(-c3ccc(F)c(Cl)c3)cc21 |
| 0.0346 | CC1(C)OCC(=O)Nc2ccc(-c3cc(Cl)cc(C#N)c3)cc21 |
| 0.03 | CC1(C)OCC(=O)Nc2ccc(-c3cc(F)cc(F)c3)cc21 |

The molecules below were run against T1, Progesterone receptor (assay: Agonist activity at progesterone receptor assessed as alkaline phosphatase activity in human T47D cells). Conditions: not given.

| Structure (SMILES) | EC50 [µM] |
| --- | --- |
| CC1(C)OC(=O)Nc2ccc(-c3cc(F)cc(C#N)c3)cc21 | 0.09 |

Same assay, conditions: read-out: EC50

| Structure (SMILES) | EC50 [µM] |
| --- | --- |
| CC1(C)OCC(=S)Nc2ccc(-c3cc(F)cc(F)c3)cc21 | 0.0358 |

The molecules below were run against T2, Mineralocorticoid receptor (Homo sapiens) (UniProt P08235) (assay: Antagonist activity at cloned mineralocorticoid receptor-ligand binding domain expressed in african green monkey COS7 cells by GAL4 luciferase reporter assay). Conditions: COS-7; concentration not given here.
T2 sequence (whole entry): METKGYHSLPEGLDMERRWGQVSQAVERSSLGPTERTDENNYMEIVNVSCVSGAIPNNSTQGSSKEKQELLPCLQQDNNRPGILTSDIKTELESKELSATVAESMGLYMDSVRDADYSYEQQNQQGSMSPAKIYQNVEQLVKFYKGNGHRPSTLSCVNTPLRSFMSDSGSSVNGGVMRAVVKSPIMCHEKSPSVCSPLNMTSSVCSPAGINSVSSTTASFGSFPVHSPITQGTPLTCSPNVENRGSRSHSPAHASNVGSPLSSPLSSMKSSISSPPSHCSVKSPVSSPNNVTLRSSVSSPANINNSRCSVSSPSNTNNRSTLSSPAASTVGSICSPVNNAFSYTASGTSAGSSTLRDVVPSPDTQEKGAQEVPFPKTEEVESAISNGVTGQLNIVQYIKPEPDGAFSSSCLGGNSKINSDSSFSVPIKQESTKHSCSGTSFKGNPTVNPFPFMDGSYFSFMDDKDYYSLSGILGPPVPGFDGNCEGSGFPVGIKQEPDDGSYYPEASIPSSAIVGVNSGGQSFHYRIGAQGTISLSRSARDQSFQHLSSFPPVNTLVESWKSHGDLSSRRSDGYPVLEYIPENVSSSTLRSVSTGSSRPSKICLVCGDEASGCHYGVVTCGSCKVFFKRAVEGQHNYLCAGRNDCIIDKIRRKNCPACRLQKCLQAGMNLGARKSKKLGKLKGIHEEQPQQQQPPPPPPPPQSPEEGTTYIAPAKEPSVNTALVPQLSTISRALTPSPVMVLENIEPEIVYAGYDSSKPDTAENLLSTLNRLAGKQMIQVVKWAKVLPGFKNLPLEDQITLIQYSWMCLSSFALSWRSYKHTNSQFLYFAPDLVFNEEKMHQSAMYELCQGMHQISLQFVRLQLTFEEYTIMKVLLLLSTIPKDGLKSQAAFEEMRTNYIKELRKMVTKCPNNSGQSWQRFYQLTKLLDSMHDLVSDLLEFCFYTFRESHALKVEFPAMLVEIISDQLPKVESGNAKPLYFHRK
Format: cell-based
How it was run: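 GAL4 DNA-binding domain fused to receptor ligand-binding domain, one-hybrid format. LBD fusion and GAL4_UAS (5 copies, E1b minimal TATA) luciferase reporter plasmids, 50 ng/well each, transfected 16 h into COS-7 cells. Cells grown in phenol red-free DMEM with 10% charcoal/dextran-treated FBS. Compound exposure 20 h, then luciferase read on lysates. Mean of at least duplicate determinations.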

| Structure (SMILES) | inhibition [%] |
| --- | --- |
| CC#C[C@]1(O)CC[C@H]2[C@@H]3CCC4=CC(=O)CCC4=C3[C@@H](c3ccc(N(C)C)cc3)C[C@@]21C | 96 |
